In ChEMBL document CHEMBL4052644, “Synthesis of novel benzylidene analogues of betulinic acid as potent cytotoxic agents” (Eur J Med Chem, 2017):

How the values were obtained:
SK-MEL-2 = assay: Cytotoxicity against human SK-MEL-2 cells assessed as reduction in cell viability; type: functional, cell-based
A549 [1] = assay: Growth inhibition of human A549 cells at 10 uM after 48 hrs by SRB assay relative to control; type: functional; conditions: A549, 48 h, read-out: GI
Procedure, shortened: (§1)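 Primary SRB screen of every compound at a single concentration of 10 µM. Growth inhibition is expressed relative to control.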

PC-3 [2] = assay: Growth inhibition of human PC3 cells at 10 uM after 48 hrs by SRB assay relative to control; type: functional; conditions: PC-3, 48 h, read-out: GI; procedure, shortened: as §1
HCT-116 [3] = assay: Growth inhibition of human HCT116 cells at 10 uM after 48 hrs by SRB assay relative to control; type: functional; conditions: HCT-116, 48 h, read-out: GI; procedure, shortened: as §1
MCF7 [4] = assay: Growth inhibition of human MCF7 cells at 10 uM after 48 hrs by SRB assay relative to control; type: functional; conditions: MCF7, 48 h, read-out: GI; procedure, shortened: as §1
MIA PaCa-2 [5] = assay: Growth inhibition of human MIAPaCa2 at 10 uM after 48 hrs by SRB assay relative to control; type: functional; conditions: MIA PaCa-2, 48 h, read-out: GI; procedure, shortened: as §1
A549 [6] = assay: Cytotoxicity against human A549 cells assessed as reduction in cell viability after 48 hrs by SRB assay; type: functional, cell-based; conditions: A549, 48 h
Procedure, shortened: (§2)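 SRB assay. Compounds active at 10 µM in the primary screen were retested at 1, 2.5 and 5 µM, and IC50 was calculated from these concentrations. The normal breast epithelial line fR2 was tested alongside the cancer lines.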

PC-3 [7] = assay: Cytotoxicity against human PC3 cells assessed as reduction in cell viability after 48 hrs by SRB assay; type: functional, cell-based; conditions: PC-3, 48 h; procedure, shortened: as §2
HCT-116 [8] = assay: Cytotoxicity against human HCT116 cells assessed as reduction in cell viability after 48 hrs by SRB assay; type: functional, cell-based; conditions: HCT-116, 48 h; procedure, shortened: as §2
MCF7 [9] = assay: Cytotoxicity against human MCF7 cells assessed as reduction in cell viability after 48 hrs by SRB assay; type: functional, cell-based; conditions: MCF7, 48 h; procedure, shortened: as §2
MIA PaCa-2 [10] = assay: Cytotoxicity against human MIAPaCa2 cells assessed as reduction in cell viability after 48 hrs by SRB assay; type: functional, cell-based; conditions: MIA PaCa-2, 48 h; procedure, shortened: as §2
[11] = Cytotoxicity against human FR2 cells assessed as reduction in cell viability after 48 hrs by SRB assay; type: cell-based; conditions: FR2, 48 h; procedure, shortened: as §2
[12] = Selectivity index, ratio of IC50 for human FR2 cells to IC50 for human A549 cells; type: functional
Procedure, shortened: (§3)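 Selectivity index is the IC50 in normal breast epithelial fR2 cells divided by the IC50 in each cancer line. All IC50 values come from the SRB assay.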

[13] = Selectivity index, ratio of IC50 for human FR2 cells to IC50 for human PC3 cells; type: functional; procedure, shortened: as §3
[14] = Selectivity index, ratio of IC50 for human FR2 cells to IC50 for human HCT116 cells; type: functional; procedure, shortened: as §3
[15] = Selectivity index, ratio of IC50 for human FR2 cells to IC50 for human MCF7 cells; type: functional; procedure, shortened: as §3
[16] = Selectivity index, ratio of IC50 for human FR2 cells to IC50 for human MIAPaCa2 cells; type: functional; procedure, shortened: as §3
HCT-116 [17] = assay: Antiproliferative activity against human HCT116 cells assessed as reduction in colony formation after 14 days by crystal violet staining based clonogenic assay; type: functional, cell-based
Procedure, shortened: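 HCT 116 cells were treated at 0.7, 1.4 and 2.8 µM. Colonies formed over 14 days of treatment and were compared with untreated control.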

HCT-116 [18] = assay: Antimigratory activity in human HCT116 cells assessed as inhibition of wound closure after 24 hrs by wound healing assay; type: functional, cell-based
Procedure, shortened: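 HCT 116 monolayers were scratched, then treated at 1.4, 2.0 and 2.5 µM for 24 h. Wound area was measured at 0 and 24 h. Migration was derived from the recovered scratch area relative to 0 h and to the matching control.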

HCT-116 [19] = assay: Induction of morphological changes in human HCT116 cells assessed as cell growth arrest after 24 hrs by phase contrast microscopic method; type: functional, cell-based
Procedure, shortened: (§4)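 HCT 116 cells were treated at 0.7, 1.4, 2.0 and 2.5 µM for 24 h, then examined under a phase contrast microscope for growth arrest and morphological change.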

HCT-116 [20] = assay: Induction of mitochondrial membrane potential loss in human HCT116 cells after 24 hrs by rhodamine-123 dye based fluorescence microscopy; type: functional, cell-based
Procedure, shortened: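 HCT-116 cells were treated at 0.7, 1.4, 2.0 and 2.5 µM and stained with rhodamine-123. Loss of membrane potential was read as a decrease in fluorescence compared with untreated cells.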

HCT-116 [21] = assay: Induction of morphological changes in human HCT116 cells assessed as change in cell morphology after 24 hrs by phase contrast microscopic method; type: functional, cell-based; procedure, shortened: as §4
A549 [22] = assay: Growth inhibition of human A549 cells after 18 hrs; type: functional, cell-based; conditions: A549, 18 h
Procedure, shortened: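 Sulforhodamine B (SRB) assay on A-549 human lung cancer cells. Compounds were first screened at 10 µM. Those active at 10 µM were retested at 1, 2.5 and 5 µM, and IC50 was calculated from these concentrations.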

DLD-1 = assay: Cytotoxicity against human DLD1 cells assessed as cell growth inhibition after 18 hrs; type: functional, cell-based; conditions: DLD-1, 18 h

| Compound | inhibition of growth at 10 µM (A549 [1]) | inhibition of growth at 10 µM (PC-3 [2]) | inhibition of growth at 10 µM (HCT-116 [3]) | inhibition of growth at 10 µM (MCF7 [4]) | inhibition of growth at 10 µM (MIA PaCa-2 [5]) | IC50 (A549 [6]) | IC50 (PC-3 [7]) | IC50 (HCT-116 [8]) | IC50 (MCF7 [9]) | IC50 (MIA PaCa-2 [10]) | IC50 [11] | Ratio IC50 [12] | Ratio IC50 [13] | Ratio IC50 [14] | Ratio IC50 [15] | Ratio IC50 [16] | other results |
| --- | --- | --- | --- | --- | --- | --- | --- | --- | --- | --- | --- | --- | --- | --- | --- | --- | --- |
| CC(C)[C@@H]1CC[C@]2(C(=O)O)CC[C@]3(C)[C@H](CC[C@@H]4[C@@]5(C)C=C(Cl)C(=O)C(C)(C)[C@@H]5CC[C@]43C)[C@@H]12 | – | – | – | – | – | – | – | – | – | – | – | – | – | – | – | – | IC50 (SK-MEL-2): 0.13 µM |
| C=C(C)[C@@H]1CC[C@]2(C(=O)O)CC[C@]3(C)[C@H](CC[C@@H]4[C@@]5(C)C/C(=C\c6ccc([N+](=O)[O-])cc6)[C@H](O)C(C)(C)[C@@H]5CC[C@]43C)[C@@H]12 | 73% | 56% | 92% | 85% | 81% | 1.5 µM | 1.6 µM | 1.36 µM | 3.5 µM | 3.2 µM | 16.8 µM | 11.2 | 10.5 | 12.35 | 4.8 | 5.25 | inhibition (HCT-116 [17]): Dose-dependent effect; inhibition (HCT-116 [18]): Dose-dependent effect; Activity (HCT-116 [19]): Dose-dependent effect; Activity (HCT-116 [20]): Dose-dependent effect; Activity (HCT-116 [21]): Dose-dependent effect |
| C=C(C)[C@@H]1CC[C@]2(C(=O)OCC(N)(CO)CO)CC[C@]3(C)[C@H](CC[C@@H]4[C@@]5(C)CC[C@H](OC(C)=O)C(C)(C)[C@@H]5CC[C@]43C)[C@@H]12 | – | – | – | – | – | – | – | – | – | – | – | – | – | – | – | – | IC50 (A549 [22]): 2.5 µM |
| C=C(C)[C@@H]1CC[C@]2(COC(C)=O)CC[C@]3(C)[C@H](CC[C@@H]4[C@@]5(C)CC[C@H](O[C@H]6O[C@H](CO)[C@@H](O)[C@H](O)[C@H]6O)C(C)(C)[C@@H]5CC[C@]43C)[C@@H]12 | – | – | – | – | – | – | – | – | – | – | – | – | – | – | – | – | IC50 (DLD-1): 4.45 µM |
| C=C(C)[C@@H]1CC[C@]2(C(=O)O)CC[C@]3(C)[C@H](CC[C@@H]4[C@@]5(C)C/C(=C\c6ccc(OC)cc6)[C@H](O)C(C)(C)[C@@H]5CC[C@]43C)[C@@H]12 | 54% | 52% | 63% | 69% | 67% | 4.3 µM | 7.4 µM | 4.9 µM | 6.9 µM | 6.4 µM | 21.6 µM | 5.016 | 2.914 | 4.402 | 3.126 | 3.37 | – |
| C=C(C)[C@@H]1CC[C@]2(C(=O)O)CC[C@]3(C)[C@H](CC[C@@H]4[C@@]5(C)C/C(=C\c6ccc(OC)cc6)C(=O)C(C)(C)[C@@H]5CC[C@]43C)[C@@H]12 | 94% | 81% | 69% | 88% | 71% | 5.1 µM | 6.8 µM | 5.4 µM | 6.8 µM | 7.07 µM | 23.9 µM | 4.696 | 3.522 | 4.435 | 3.522 | 3.387 | – |
| C=C(C)[C@@H]1CC[C@]2(C(=O)O)CC[C@]3(C)[C@H](CC[C@@H]4[C@@]5(C)C/C(=C\c6ccccc6Br)C(=O)C(C)(C)[C@@H]5CC[C@]43C)[C@@H]12 | 90% | 77% | 86% | 80% | 81% | 6.1 µM | 7.6 µM | 4.3 µM | 7.7 µM | 4.04 µM | 19 µM | 3.111 | 2.497 | 4.413 | 2.464 | 4.698 | – |
| CC(C)[C@@H]1CC[C@]2(C(=O)O)CC[C@]3(C)[C@H](CC[C@@H]4[C@@]5(C)C=C(C#N)C(=O)C(C)(C)[C@@H]5CC[C@]43C)[C@@H]12 | – | – | – | – | – | – | – | – | – | – | – | – | – | – | – | – | IC50 (SK-MEL-2): 0.81 µM |
